Measured values published in ChEMBL document CHEMBL3085642, “Synthesis and evaluation of novel 4-nitropyrrole-based 1,3,4-oxadiazole derivatives as antimicrobial and anti-tubercular agents” (Eur J Med Chem, 2013).
Values after ≈ are worked out from the molar mass of the structure shown.

Assays:
[1] = system: Vero; test: Cytotoxicity against african green monkey Vero cells after 72 hrs by MTT assay; assay type: cell-based; conditions: Chlorocebus sabaeus
How it was run: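 Vero cells were exposed to compounds for 72 h. Viability was measured by cellular conversion of MTT into formazan (non-radioactive proliferation assay), and the cytotoxic concentration was reported as IC50.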

[2] = system: Escherichia coli; test: Antibacterial activity against Escherichia coli ATCC 25922 by two fold broth dilution method; assay type: functional
[3] = system: Staphylococcus aureus; test: Antibacterial activity against Staphylococcus aureus ATCC 25923 by two fold broth dilution method; assay type: functional
[4] = system: Candida albicans; test: Ratio of ampotericin-B MIC to compound MIC against Candida albicans; assay type: functional
[5] = system: Staphylococcus aureus; test: Antibacterial activity against methicillin-susceptible Staphylococcus aureus ATCC 35556 by broth dilution method; assay type: functional
[6] = system: Escherichia coli; test: Ratio of ciprofloxacin MIC to compound MIC against Escherichia coli ATCC 25922; assay type: functional
[7] = system: Candida albicans; test: Antifungal activity against Candida albicans after 48 hrs by two fold agar dilution method; assay type: functional
How it was run: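 Two-fold serial dilutions in DMSO were tested against C. albicans by agar dilution. Cultures were incubated for 48 h at 35 °C and growth was monitored. MIC was taken as the lowest concentration (highest dilution) that arrested fungal growth.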

[8] = system: Staphylococcus aureus; test: Ratio of ciprofloxacin MIC to compound MIC against Staphylococcus aureus ATCC 25923; assay type: functional
[9] = system: Klebsiella pneumoniae; test: Antibacterial activity against Klebsiella pneumoniae by two fold broth dilution method; assay type: functional
[10] = system: Staphylococcus aureus; test: Antibacterial activity against methicillin-resistant Staphylococcus aureus ATCC 43866 by broth dilution method; assay type: functional
[11] = system: Bacillus spizizenii; test: Antibacterial activity against Bacillus subtilis ATCC 6633 by two fold broth dilution method; assay type: functional
[12] = system: Bacillus spizizenii; test: Ratio of ciprofloxacin MIC to compound MIC against Bacillus subtilis ATCC 6633; assay type: functional
[13] = system: Mycobacterium tuberculosis; test: Antitubercular activity against Mycobacterium tuberculosis H37Rv after 7 days by resazurin microtitre assay; assay type: functional; conditions: 168 h
[14] = system: Staphylococcus aureus; test: Ratio of ciprofloxacin MIC to compound MIC against methicillin-susceptible Staphylococcus aureus ATCC 35556; assay type: functional
[15] = system: Staphylococcus aureus; test: Ratio of ciprofloxacin MIC to compound MIC against methicillin-resistant Staphylococcus aureus ATCC 43866; assay type: functional

Row | Compound | IC50 [1] | MIC [2] | MIC [3] | Ratio [4] | MIC [5] | Ratio [6] | MIC [7] | Ratio [8] | MIC [9] | MIC [10] | MIC [11] | Ratio [12] | MIC [13] | Ratio [14] | Ratio [15]
1 | Cn1cc([N+](=O)[O-])cc1-c1nnc(-c2cc(-c3ccccc3)nc3ccc(Cl)cc23)o1 | 328 µM | 0.39 µg/mL (≈ 0.903 µM) | 0.39 µg/mL (≈ 0.903 µM) | 3 | 0.39 µg/mL (≈ 0.903 µM) | 3 | 0.78 µg/mL (≈ 1.81 µM) | 3 | 12.5 µg/mL (≈ 28.9 µM) | 1.56 µg/mL (≈ 3.61 µM) | 1.56 µg/mL (≈ 3.61 µM) | – | – | – | –
2 | Cn1cc([N+](=O)[O-])cc1-c1nnc(-c2ccccc2Br)o1 | 303 µM | 1.56 µg/mL (≈ 4.47 µM) | 0.78 µg/mL (≈ 2.23 µM) | 2 | 0.39 µg/mL (≈ 1.12 µM) | – | 1.56 µg/mL (≈ 4.47 µM) | 2 | 12.5 µg/mL (≈ 35.8 µM) | 1.56 µg/mL (≈ 4.47 µM) | 0.78 µg/mL (≈ 2.23 µM) | 2 | 12.8 µg/mL (≈ 36.7 µM) | 2 | –
3 | Cn1cc([N+](=O)[O-])cc1-c1nnc(Cc2ccccc2F)o1 | 245 µM | 1.56 µg/mL (≈ 5.16 µM) | 0.78 µg/mL (≈ 2.58 µM) | 2 | 1.56 µg/mL (≈ 5.16 µM) | – | 1.56 µg/mL (≈ 5.16 µM) | 2 | 12.5 µg/mL (≈ 41.4 µM) | 1.56 µg/mL (≈ 5.16 µM) | 0.78 µg/mL (≈ 2.58 µM) | 2 | 8.6 µg/mL (≈ 28.5 µM) | – | –
4 | Cn1cc([N+](=O)[O-])cc1-c1nnc(C2CCCNC2)o1 (stereo not given) | 611 µM | 3.12 µg/mL (≈ 11.3 µM) | 0.78 µg/mL (≈ 2.81 µM) | 2 | 0.39 µg/mL (≈ 1.41 µM) | – | 1.56 µg/mL (≈ 5.63 µM) | 2 | 12.5 µg/mL (≈ 45.1 µM) | 1.56 µg/mL (≈ 5.63 µM) | 1.56 µg/mL (≈ 5.63 µM) | – | 35.6 µg/mL (≈ 128 µM) | 2 | –
5 | COc1cccc(OC)c1-c1nnc(-c2cc([N+](=O)[O-])cn2C)o1 | 177 µM | 6.25 µg/mL (≈ 18.9 µM) | 0.78 µg/mL (≈ 2.36 µM) | 2 | 0.39 µg/mL (≈ 1.18 µM) | – | 1.56 µg/mL (≈ 4.72 µM) | 2 | 12.5 µg/mL (≈ 37.8 µM) | 1.56 µg/mL (≈ 4.72 µM) | 1.56 µg/mL (≈ 4.72 µM) | – | 32 µg/mL (≈ 96.9 µM) | 2 | –
6 | Cn1cc([N+](=O)[O-])cc1-c1nnc(-c2ccc(C#N)cc2)o1 | 315 µM | 6.25 µg/mL (≈ 21.2 µM) | 0.78 µg/mL (≈ 2.64 µM) | 2 | 0.39 µg/mL (≈ 1.32 µM) | – | 1.56 µg/mL (≈ 5.28 µM) | 2 | 12.5 µg/mL (≈ 42.3 µM) | 1.56 µg/mL (≈ 5.28 µM) | 1.56 µg/mL (≈ 5.28 µM) | – | 84.6 µg/mL (≈ 287 µM) | 2 | –
7 | COc1cccc(-c2nnc(-c3cc([N+](=O)[O-])cn3C)o2)c1 | 299 µM | 3.12 µg/mL (≈ 10.4 µM) | 0.78 µg/mL (≈ 2.6 µM) | 2 | 0.39 µg/mL (≈ 1.3 µM) | – | 1.56 µg/mL (≈ 5.2 µM) | 2 | 12.5 µg/mL (≈ 41.6 µM) | 1.56 µg/mL (≈ 5.2 µM) | 1.56 µg/mL (≈ 5.2 µM) | – | 37.4 µg/mL (≈ 125 µM) | 2 | –
8 | Cn1cc([N+](=O)[O-])cc1-c1nnc(-c2ccc(Cl)cc2Cl)o1 | 387 µM | 1.56 µg/mL (≈ 4.6 µM) | 0.39 µg/mL (≈ 1.15 µM) | 2 | 0.39 µg/mL (≈ 1.15 µM) | – | 1.56 µg/mL (≈ 4.6 µM) | 3 | 12.5 µg/mL (≈ 36.9 µM) | 0.78 µg/mL (≈ 2.3 µM) | 0.78 µg/mL (≈ 2.3 µM) | 2 | 18.4 µg/mL (≈ 54.3 µM) | 2 | 2
9 | Cn1cc([N+](=O)[O-])cc1-c1nnc(-c2ccc[nH]2)o1 | 208 µM | 1.56 µg/mL (≈ 6.02 µM) | 0.39 µg/mL (≈ 1.5 µM) | 3 | 0.39 µg/mL (≈ 1.5 µM) | – | 0.78 µg/mL (≈ 3.01 µM) | 3 | 12.5 µg/mL (≈ 48.2 µM) | 0.78 µg/mL (≈ 3.01 µM) | 0.78 µg/mL (≈ 3.01 µM) | 2 | 29.3 µg/mL (≈ 113 µM) | 2 | 2
10 | Cn1cc([N+](=O)[O-])cc1-c1nnc(-c2ccccc2OC(F)(F)F)o1 | 308 µM | 3.12 µg/mL (≈ 8.82 µM) | 0.78 µg/mL (≈ 2.2 µM) | 2 | 0.39 µg/mL (≈ 1.1 µM) | – | 1.56 µg/mL (≈ 4.4 µM) | 2 | 12.5 µg/mL (≈ 35.3 µM) | 1.56 µg/mL (≈ 4.4 µM) | 1.56 µg/mL (≈ 4.4 µM) | – | 3.8 µg/mL (≈ 10.7 µM) | 2 | –
11 | O=[N+]([O-])c1c[nH]c(-c2nnc(-c3ccc[nH]3)o2)c1 | 226 µM | 0.78 µg/mL (≈ 3.18 µM) | 0.78 µg/mL (≈ 3.18 µM) | – | 1.56 µg/mL (≈ 6.36 µM) | 2 | 1.56 µg/mL (≈ 6.36 µM) | 2 | 12.5 µg/mL (≈ 51 µM) | 1.56 µg/mL (≈ 6.36 µM) | 1.56 µg/mL (≈ 6.36 µM) | – | 15.7 µg/mL (≈ 64 µM) | – | –
12 | O=[N+]([O-])c1c[nH]c(-c2nnc(-c3cc(-c4ccccc4)nc4ccc(Cl)cc34)o2)c1 | 281 µM | 0.78 µg/mL (≈ 1.87 µM) | 1.56 µg/mL (≈ 3.73 µM) | – | 1.56 µg/mL (≈ 3.73 µM) | 2 | 1.56 µg/mL (≈ 3.73 µM) | – | 25 µg/mL (≈ 59.8 µM) | 3.12 µg/mL (≈ 7.48 µM) | 3.12 µg/mL (≈ 7.48 µM) | – | 97.2 µg/mL (≈ 233 µM) | – | –
